OX1R antag-1: antagonists of human orexin 1 receptor | O43613 | CHO/OX1R cells, Fluo-8 calcium fluorescence, orexin A | inhibition, % at 5 µM | 330,000 compounds, 0.43% hits;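 active = inhibition above its plate's threshold, mean inhibition of all tested compounds on the plate plus 3 SD, cut at about 37% in these data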;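 also: 0% = orexin A challenge wells and 100% = SB-334867-A antagonist wells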
V1R ag counter: activates human V1a receptor in oxytocin agonist counter-screen; CHO-V1R cells, Fluo-8 calcium fluorescence, agonist mode; 0% DMSO, 100% 3 nM vasopressin; activation, % at 3 µM; 320,000 compounds, 0.25% hits; AID 2797;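 active = activation above the mean activation of all tested compounds plus 3 SD, per screening run, cut at about 20% in these data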;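 also: signal is peak over basal fluorescence ratio across a 100 second FLIPR read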
Target sequence (P37288 whole entry, looked up): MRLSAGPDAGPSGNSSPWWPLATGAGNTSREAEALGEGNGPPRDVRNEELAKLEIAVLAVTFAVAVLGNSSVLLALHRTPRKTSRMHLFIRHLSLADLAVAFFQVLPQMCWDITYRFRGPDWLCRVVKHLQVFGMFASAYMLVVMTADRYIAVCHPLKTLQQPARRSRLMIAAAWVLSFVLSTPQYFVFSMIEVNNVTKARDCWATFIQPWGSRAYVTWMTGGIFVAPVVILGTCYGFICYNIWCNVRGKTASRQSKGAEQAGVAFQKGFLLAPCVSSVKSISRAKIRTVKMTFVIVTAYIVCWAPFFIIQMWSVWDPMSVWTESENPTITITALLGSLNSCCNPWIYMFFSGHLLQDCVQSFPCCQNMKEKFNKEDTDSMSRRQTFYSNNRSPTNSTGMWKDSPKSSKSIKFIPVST
OXTR agonist: agonists of human oxytocin receptor; P30559; CHO-OTR cells, Fluo-8 calcium fluorescence; normalized: DMSO 0%, oxytocin 100%; activation, % at 3 µM; 320,000 compounds, 0.32% hits; AID 2435;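 active = activation above the mean of all tested compounds plus 3 SD, cutoff set per screening run, cut at about 20% in these data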;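 also: peak over basal fluorescence ratio from a 100 s FLIPR kinetic read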
OX1R antag-2: OX1R (human) antagonism; O43613; OX1R-expressing cells, FRET antagonist read-out; inhibition, % at 6.6 µM; 330,000 compounds, 1.8% hits; AID 485270; in the data active = inhibition mostly above about 38%, no sharp cut-off; inactive = mostly below about 40%;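 also: 0% = agonist challenge alone and 100% = reference antagonist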
OXTR potentiate: human OXTR potentiation; activation, % at 3 µM; 320,000 compounds, 0.061% hits; CHO-OTR cells, Fluo-8 calcium fluorescence, potentiator mode; 0% = oxytocin EC15, 100% = EC100;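 active = activation above that plate's cutoff, the mean activation of tested compounds plus 3 SD, cut at about 6.6% in these data, passing the limit was not always enough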;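 also: 100% uses oxytocin at 75 nM as the full agonist control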
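System: human OTR in CHO cells / Also added: sub-maximal oxytocin, roughly EC15 / Control set: EC15 oxytocin low, 75 nM oxytocin high / Schedule: 6 min compound pre-incubation at room temperature, 100 s kinetic read / Compound: single-point 3.0 µM / Replication: singlicate / Technique: Fluo-8 calcium dye fluorescence / Read-out basis: % activation of max/min ratio relative to oxytocin controls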
CHO parental Ca: signal in parental CHO cells, OX1R antagonist counter-screen; parental CHO-K1, ATP-induced calcium, Fluo-8 fluorescence; inhibition, % at 5.6 µM; 330,000 compounds, 0.63% hits; AID 463079;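 active = inhibition above that plate's mean sample inhibition plus 3 SD, cut at about 26% in these data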;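 also: 0% = ATP-challenged DMSO wells and 100% = DMSO wells without ATP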
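Material: Parental CHO cells | Reagent: ATP | Compound dosing: Single nominal dose of 5.6 µM per compound | Detection: Intracellular calcium via Fluo-8 no-wash fluorescent dye | Read-out: % inhibition of ATP-induced calcium mobilization | Benchmarks: Low control ATP plus DMSO, high control DMSO only | Replicates: Singlicate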
* marks the source's active call; other numbers are inactive results; . = no result shown. Most compounds without a hit are left out; they make up all but 2.7% or so of the library.

SMILES	OX1R antag-1	V1R ag counter	OXTR agonist	OX1R antag-2	OXTR potentiate	CHO parental Ca
COc1ccc(N2CCN(C(=O)COC(=O)c3oc4ccccc4c3C)CC2)cc1	-9	9	5	13	-12	-21
COc1ccc(NC(=O)CN(C)CC(=O)Nc2ccc3c(c2)CCC3)cc1	-22	2	-2	35	-8	-27
CCC(CC)c1nnc(NC(=O)c2ccc3ccccc3n2)s1	-3	-1	-1	49*	-4	-19
CCCNC(=O)c1nn2cc(Br)cnc2c1Br	8	0	0	27	3	-4
CC(=O)N1CCc2cc(S(=O)(=O)NCCCN3CCCCC3)ccc21	-16	-1	1	3	-2	-9
O=C1CC(C(=O)N2CCc3ccccc32)CN1c1ccc(F)cc1 (stereo unspecified)	-6	0	0	2	2	3
CCN1C(=O)[C@H]2[C@@H](c3ccc(-c4ccc(F)cc4)cc3)N[C@@](CC(C)C)(C(=O)OC)[C@H]2C1=O	-24	1	8	18	-7	-16
COc1cccc(C(=O)Nc2cc3c(cc2C(C)=O)OCCO3)c1	5	1	0	52	-4	-3
COc1ccc(OC)c(NC(=O)C(C)SCc2nc3sc(C)c(C)c3c(=O)[nH]2)c1 (stereo unspecified)	23	0	0	54*	-2	-33
CCC(C)c1ccc(NC(=O)c2cccs2)cc1 (stereo unspecified)	17	0	-1	40*	-2	-12
CC(C)CNC(=O)c1ccccc1NC(=O)c1ccccc1N(C)S(=O)(=O)c1ccccc1	-1	-1	-2	69*	-5	-25
CN(C)C(/C=C/Nc1cccc([N+](=O)[O-])c1)=C(C#N)C#N	5	1	0	50*	-2	-6
COc1ccc(CC(=O)Nc2cccc(S(=O)(=O)N3CCCCCC3)c2)cc1OC	4	9	15	23	-10	49*
Cc1ccc(S(=O)(=O)NC(=O)Nc2ccc(N(C)C)cc2)cc1	-16	-1	-1	51*	-6	-6
O=C(CSc1nc(=O)n(CCCN2CCOCC2)c2c1CCCC2)Nc1ccc(Cl)cc1	-35	-1	-2	19	-1	-38
FC(F)Sc1ccc(NC(=S)NC2CCCC2)cc1	11	7	16	26	-13	60*
Cc1cc(Br)cc(/C=N/NC(=O)c2ccc3c(c2)OCO3)c1O	-7	0	-1	64*	-13	-11
COCCN1C(=O)c2ccc(C(=O)Nc3nccs3)cc2C1=O	-5	0	0	46*	-6	5
CCN1CCN(Cc2c3ccccc3cc3ccccc23)CC1	-24	0	-1	20	-6	-21
O=C(CN1CCN(CCN2C(=O)c3cccc4cccc(c34)C2=O)CC1)c1ccc(F)cc1	-31	-1	-1	45*	-1	-14
COc1ccc(NC(=O)CN(C)C(=O)CN2C(=O)c3ccc([N+](=O)[O-])cc3C2=O)cc1	0	-1	0	61*	-8	7
CCCCNC(=O)C1CCCN1S(=O)(=O)c1cccc2nsnc12 (stereo unspecified)	-4	0	0	29	2	-7
CCOC(=O)Cc1csc(NC(=O)Nc2ccc(OC(F)(F)F)cc2)n1	-1	14	17	25	-8	29*
O=C(NCc1ccccc1CN1CCCC1)c1cccc(S(=O)(=O)N2CCOCC2)c1	-17	0	2	-2	-7	-8
CN1CCN(NC(=O)c2c(-c3ccccc3)sc3ccccc23)CC1	1	1	-1	0	-4	-21
SMILES	OX1R antag-1	V1R ag counter	OXTR agonist	OX1R antag-2	OXTR potentiate	CHO parental Ca
O=C1c2ccccc2[C@@H]2C[C@@H](O)[C@H](Nc3cccc4ccccc34)CCN12	5	.	.	42*	.	-12
O=C1/C(=C\c2cc([N+](=O)[O-])ccc2O)SC(=S)N1Cc1ccc(Cl)cc1	68*	67*	96*	32	-25	62*
COc1ccccc1C(=O)Nc1ccc2c3c(cccc13)CC2	8	-1	-2	61*	-7	-19
CC(C)[C@H](NC(=O)c1ccccc1F)C(=O)OCC(=O)NC1CC1	1	0	1	6	1	-3
O=C1NCCCC1C(=O)Nc1ccccc1C(F)(F)F (stereo unspecified)	-12	0	1	18	-3	-8
CCOC(=O)c1ccc(-c2ccc3c(=O)c4ccccc4n(C)c3c2)cc1F	8	1	-1	66*	-10	-3
C/C(=N\NC(=O)c1ccccc1O)C1C(=O)c2ccccc2C1=O	-21	-1	-2	61*	1	-13
CCCNC(=O)COC(=O)c1cccnc1Nc1ccccc1F	-3	0	-2	34	-8	-11

Screening data deposited in PubChem BioAssay by The Scripps Research Institute Molecular Screening Center.
